The test system of data set [1] is RPMI-7951. The data set is described as follows: Cytotoxicity against human RPMI7951 cells after 72 hrs by MTS assay. Format: functional, cell-based. The conditions noted are these: RPMI-7951, 72 h. The procedure, abridged:
(§1)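 Melanoma cells grown in DMEM with 10% FBS and seeded at 1800–3500 cells per well, then incubated overnight. Cells treated for 72 h with 10 concentrations from 0.03 nM to 1 μM, with DMSO vehicle, in four replicates. MTS added for at least 1 h at 37 °C and absorbance read at 490 nm. IC50 obtained by nonlinear regression.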
On the technique in general: Formazan colour is commonly taken as a measure of viable cells.

Data set [2] concerns A-375. Description: Cytotoxicity against human A375 cells after 72 hrs by MTS assay. Format: functional, cell-based. The conditions noted are these: A-375, 72 h. The procedure, abridged: as §1
The test system of data set [3] is M14. Description: Cytotoxicity against human M14 cells after 72 hrs by MTS assay. Type of data set: functional, cell-based. The conditions noted are these: M14, 72 h. In short, it runs like this:
as §1

Data set [4] concerns Liver. The data set is described as follows: Half life in human liver microsomes by UPLC-MS analysis. Type of data set: ADME, microsome. The procedure, abridged:
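Compound at 10 mM in DMSO diluted into human liver microsomes (0.6381 mg/mL protein) in 0.1 M potassium phosphate pH 7.4 with EDTA. NADPH regenerating system added, incubated at 37 °C for 0–4 h in triplicate. Quenched with cold acetonitrile containing warfarin as internal standard, analysed by UPLC–MS SIR. ke from log-linear regression; t1/2 = ln 2/ke.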

In data set [5] the test system is Tubulin (Sus scrofa). Description: Inhibition of tubulin (porcine brain) polymerization measured every min for 50 mins.
The subject of data set [6] is A-375. The data set is described as follows: Induction of morphological changes in human A375 cells xenografted in nude mouse assessed as less microvessel density at 15 mg/kg, ip administered every other day for 2 weeks by immunohistochemical analysis. Type of data set: functional, organism-based. For orientation: Xenograft models place foreign cells or tissue in a host animal.

Data set [7] relates to A-375. The data set is described as follows: Antitumor activity against human A375 cells xenografted in nude mouse assessed as tumor growth inhibition at 15 mg/kg, ip administered every other day for 2 weeks relative to control. Type of data set: functional. The conditions noted are these: A-375, ip, 336 h, read-out: TGI. The procedure, abridged: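 Nude mice 6–8 weeks old; 2 × 10^6 A375 cells in FBS-free medium with Matrigel injected sc into dorsal flank. At about 100 mm3 mice were randomized, n = 8. Drug in 2:1 PEG300/PBS given ip every other day. Volume measured by caliper three times weekly (a × b2 × 0.5).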

A short description of data set [8]: Acute toxicity in nude mouse administered as qd for 5 days. The conditions noted are these: in vivo. In short, it runs like this:
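Nude mice, 6–8 weeks old; compound formulated in PEG300 and given as five continuous daily administrations, then monitored for acute toxicity. A single-dose acute MTD was estimated first.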

Data set [9] relates to A-375. The data set is described as follows: Induction of apoptosis in human A375 cells xenografted in nude mouse assessed as increase in cleaved caspase-3 levels at 15 mg/kg, ip administered every other day for 2 weeks by immunohistochemical analysis. Format: functional, organism-based. The procedure, abridged: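 Formalin-fixed, paraffin-embedded A375 xenograft tumors from mice dosed ip every other day (2:1 PEG300/PBS). Serial sections immunostained with rabbit anti-cleaved caspase 3 antibody by the ABC-DAB method.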

Data set [10] has as its system A-375. The data set is described as follows: Antitumor activity against human A375 cells xenografted in nude mouse assessed as decrease in tumor weight at 30 mg/kg, ip administered every other day for 2 weeks. Format: functional, organism-based. The conditions noted are these: 15 mg/kg, in the assay text read “at 15 mg/kg” for “at 30 mg/kg”. The procedure, abridged: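 Nude mice (6–8 weeks) injected subcutaneously in dorsal flank with 2 × 10^6 A375 cells in Matrigel. At ~100 mm3, randomized (n = 8). Compound given ip every other day in 2:1 PEG300/PBS; vehicle equal parts PEG300/PBS. Tumors weighed at sacrifice; mean ± SEM, ANOVA with Dunnett's test versus vehicle.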

Structures are written as SMILES. The source made the active and inactive calls. The rule behind the calls is not given here. Where only a bound is given, the exact number is not on record here.

As to `COc1ccc2c(c1)C(=O)CCN2c1nc(Cl)nc2ncccc12`, the 50% inhibitory concentration (IC50) in data set [1], in data set [2] and in [3] was over 1000 nM in each case.
For the compound `COc1ccc2c(c1)CCCN2c1nc(Cl)nc2cccnc12`, the IC50 in [1] was 4.4 nM; in [2] it was 4 nM; in data set [3] it was 4.2 nM.
As to `CN(c1ccc2c(c1)OCO2)c1nc(Cl)nc2ncccc12`, the IC50 in [1] was found to be 179 nM; in [2], 162 nM; in [3], 164 nM.
As for `COc1ccc2c(c1)CCCN2c1nc(C)nc2[nH]ncc12`, the IC50 in [1], in data set [2] and in [3] was over 1000 nM throughout.
For `COc1ccc2c(n1)CCCN2c1nc(Cl)nc2ncccc12`, the IC50 in data set [1], in [2] and in data set [3] was over 1000 nM throughout.
Regarding `COc1ccc(N(C)c2nc(Cl)nc3ncccc23)cc1OC`, the figures for the IC50 in data set [1], in [2] and in data set [3] were 47.5 nM, 39 nM and 39.5 nM, respectively.
In the case of `COc1ccc2c(c1)CCCN2c1nc(C)nc2onc(C)c12`, the IC50 in data set [1] is 17.6 nM; in [2] it was 16.1 nM; in [3], 18.8 nM. The t1/2 in [4] stood at 51.6 min.
In the case of `COc1ccc2c(c1)CCCN2c1nc(Cl)nc2ccoc12`, the IC50 in data set [1] stood at 5.1 nM; in data set [2] it was 3.2 nM; in data set [3], 3.3 nM. For the same compound, the inhibition entry in data set [5] is “Dose-dependent effect”. The result in data set [6], in [9] and in data set [10] was Active. The inhibition in vivo at 15 mg/kg in data set [7] worked out at 66.5%. Moreover, in data set [4], the t1/2 stood at 19.2 min. For the same compound, the MTD at 120 h in data set [8] worked out at 30 mg/kg.
For `COc1ccc2c(c1)CCCN2c1nc(Cl)nc2c1cnn2C`, the IC50 in data set [1], in [2] and in data set [3] was over 1000 nM throughout.
`COc1ccc2c(c1)CCCN2c1nc(Cl)nc2ncn(C)c12`: the IC50 in [1] was determined as 58.9 nM; in data set [2], 39.6 nM; in [3], 41.2 nM.
Regarding `COc1ccc2c(c1)C(O)CCN2c1nc(Cl)nc2ncccc12` (stereo not given), the IC50 in data set [1] was determined as 41.9 nM; in [2] it was 36.1 nM; in [3], 52.6 nM.
With `COc1cc(N(C)c2nc(Cl)nc3ncccc23)cc(OC)c1OC`, the IC50 in [1], in [2] and in data set [3] was over 1000 nM throughout.
Take `COc1ccc2c(c1)CCCN2c1nc(Cl)nc2c(C)csc12`: the IC50 worked out at 91.3 nM in data set [1], 49 nM in data set [2] and 52.6 nM in [3].
For the compound `COc1ccc2c(c1)OCCN2c1nc(Cl)nc2ncccc12`, the IC50 in data set [1] came to 404 nM; in data set [2], 223 nM; in data set [3], 269 nM.

As usually defined, the IC50 is the point on the concentration scale where inhibition reaches its midpoint. A lower IC50 goes with greater potency.

For the origin of these results see ChEMBL document CHEMBL4024804 (J Med Chem, 2018).
